Active and inactive are the calls of the source. The rule behind the calls is not given here.
Key:
[1] = tested on: MCF7; experiment: Cytotoxicity against human MCF7 cells after 72 hrs by Alamar blue assay; type: functional, cell-based; conditions: MCF7, 72 h
[2] = tested on: PC-3M; experiment: Cytotoxicity against human PC3M cells at 10 uM after 72 hrs by Alamar blue assay; type: functional, cell-based
[3] = tested on: MCF7; experiment: Cytotoxicity against human MCF7 cells at 10 uM after 72 hrs by Alamar blue assay; type: functional, cell-based
[4] = Cytotoxicity against human PC3M cells after 72 hrs by Alamar blue assay; type: functional, cell-based; conditions: PC-3M
[5] = tested on: SF-268; experiment: Cytotoxicity against human SF268 cells at 10 uM after 72 hrs by Alamar blue assay; type: functional, cell-based
[6] = tested on: NCI-H460; experiment: Cytotoxicity against human NCI-H460 cells at 10 uM after 72 hrs by Alamar blue assay; type: functional, cell-based
[7] = tested on: NCI-H460; experiment: Cytotoxicity against human NCI-H460 cells after 72 hrs by Alamar blue assay; type: functional, cell-based; conditions: NCI-H460, 72 h
[8] = tested on: MDA-MB-231; experiment: Cytotoxicity against human MDA-MB-231 cells at 10 uM after 72 hrs by Alamar blue assay; type: functional, cell-based
[9] = tested on: SF-268; experiment: Cytotoxicity against human SF268 cells after 72 hrs by Alamar blue assay; type: functional, cell-based; conditions: SF-268, 72 h
[10] = tested on: MDA-MB-231; experiment: Cytotoxicity against human MDA-MB-231 cells after 72 hrs by Alamar blue assay; type: functional, cell-based; conditions: MDA-MB-231, 72 h
[11] = tested on: MDA-MB-231; experiment: Antiproliferative activity against human MDA-MB-231 cells after 72 hrs by Alamar blue assay; type: functional, cell-based; conditions: MDA-MB-231, 72 h
Method in brief: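 alamarBlue proliferation/survival read-out in MDA-MB-231 after 72 h exposure. Reagent added to 10% final, 4 h incubation, fluorescence at ex 560/em 590 nm as percent of DMSO vehicle; IC50 and IC25 reported as mean ± error.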

[12] = tested on: PC-3; experiment: Cytotoxicity against human PC3 cells after 72 hrs by Alamar blue assay; type: functional, cell-based; conditions: PC-3, 72 h
[13] = tested on: MDA-MB-231; experiment: Inhibition of human MDA-MB-231 cell migration after 40 hrs by wound-healing assay; type: functional, cell-based; conditions: MDA-MB-231, 40 h
Method in brief: (§1)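 Wound-healing assay: MDA-MB-231 cells grown in DMEM/Ham's F-12 with 10% FBS and gentamicin (50 μg/mL) at 37 °C, 5% CO2. Cells seeded at 150 000/well and grown 24 h to >90% confluent monolayer. Monolayer scratched with toothpick, washed with PBS, fresh medium added, compound in DMSO added in duplicate, 40 h. LY294002 7.5 μM positive control. Wound area measured by ImageJ from three photos per well.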

[14] = tested on: MDA-MB-231; experiment: Inhibition of human MDA-MB-231 cell migration at 2 uM after 40 hrs by wound-healing assay; type: functional, cell-based; method in brief: as §1
[15] = tested on: MIA PaCa-2; experiment: Cytotoxicity against human MIAPaCa2 cells after 72 hrs by Alamar blue assay; type: functional, cell-based; conditions: MIA PaCa-2, 72 h
[16] = tested on: WI-38; experiment: Cytotoxicity against human WI38 cells after 72 hrs by Alamar blue assay; type: cell-based; conditions: WI-38, 72 h
[17] = tested on: MDA-MB-231; experiment: Inhibition of human MDA-MB-231 cell migration at 5 uM after 40 hrs by wound-healing assay; type: functional, cell-based; method in brief: as §1

IC50 [11] [nM] | IC50 [13] [nM] | Compound | IC50 [1] [nM] | Activity [2] | Activity [3] | IC50 [4] [nM] | Activity [5] | Activity [6] | IC50 [7] [nM] | Activity [8] | IC50 [9] [nM] | IC50 [10] [nM] | IC25 [11] [nM] | IC50 [12] [nM] | inhibition [14] | IC50 [15] [nM] | IC50 [16] [nM] | inhibition [17]
– | – | C=C[C@]1(C)C=C2C(=O)[C@@]3(OC(C)=O)OC(=O)[C@@]4(CCCC(C)(C)[C@H]34)[C@@]2(O)CC1 | 2000 | Active | Active | 2700 | Active | Active | 2800 | Active | 4900 | 2500 | – | – | – | – | – | –
3000 | 1500 | C=C[C@]1(C)C=C2C(=O)[C@@]3(O)OC(=O)[C@@]4(CCCC(C)(C)[C@H]34)[C@@]2(O)CC1 [SPHAEROPSIDIN A] | 3000 | Active | Active | 2400 | Active | Active | 1900 | Active | 2100 | 1400 | 1500 | 2500 | Active | 2000 | 3700 | –
– | – | COc1cccc2c1C(=O)c1c(O)c3c(c(O)c1C2=O)C[C@@](O)(C(=O)CO)C[C@@H]3O[C@H]1C[C@H](N)[C@H](O)[C@H](C)O1 [DOXORUBICIN] | 400 | – | – | – | – | – | 300 | – | 600 | 500 | – | 300 | – | 300 | 800 | –
> 5000 | 4800 | C=C[C@]1(C)C=C2C(=O)[C@@]3(O)OC(=O)[C@@]4(CCCC(C)(C)[C@H]34)[C@@]2(O)[C@H](O)C1 [SPHAEROPSIDIN D] | > 10000 | Active | Active | > 10000 | Active | Active | > 10000 | Active | 7500 | 3700 | > 5000 | 9600 | – | 9000 | > 10000 | Active

From ChEMBL document CHEMBL1833914, “Smardaesidins A-G, isopimarane and 20-nor-isopimarane diterpenoids from Smardaea sp., a fungal endophyte of the moss Ceratodon purpureus” (J Nat Prod, 2011)
